Here are results for 12 compounds from ChEMBL document CHEMBL3992503, “Developing piperlongumine-directed glutathione S-transferase inhibitors by an electrophilicity-based strategy” (Eur J Med Chem, 2017).

Broadly, the inhibition is the relative decrease from the control value, in per cent. As usually defined, the IC50 is the concentration that gives 50% inhibition. Usually Ki stands for a dissociation constant, usually derived from enzyme kinetics or from competition with a known ligand. Read a low Ki as higher affinity.

Assay [1] is filed under the species Equus caballus. As to the kind of experiment: Inhibition of equine liver GST assessed as decrease in conjugation of CDNB to GSH at 100 uM preincubated with GSH for 30 mins followed by CDNB addition measured for 3 mins relative to control. Summed up:
(§1)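 CDNB–GSH conjugation by equine liver GST in 100 mM potassium phosphate pH 6.5 with 1 mM GSH. Enzyme and inhibitor preincubated 30 min at 37 °C. Reaction started with 1 mM CDNB (final) and followed at 340 nm for 3 min at 25 °C. Single-point inhibition at 100 (unit unclear); IC50 from sigmoidal fit of inhibition versus concentration.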

Assay [2] can be described thus: Inhibition of equine liver GST assessed as decrease in conjugation of CDNB to GSH preincubated with GSH for 30 mins followed by CDNB addition measured for 3 mins. Also noted: species or system Equus caballus. Summed up: as §1
The nature of assay [3]: Noncompetitive inhibition of equine liver GST using fixed GSH substrate concentration and varying levels of CDNB preincubated with GSH for 30 mins followed by CDNB addition measured for 3 mins by Lineweaver-Burk plot analysis. Also noted: species or system Equus caballus. In short, it runs like this: (§2)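 Equine liver GST in 100 mM potassium phosphate pH 6.5 with inhibitor at 0, 12.5, 25 or 50 (unit unclear). Varied substrate at 0.1–1 mM, other substrate fixed at 1 mM: GSH varied for line 1, CDNB for line 10. Preincubated 30 min at 37 °C, started with CDNB, A340 read for 3 min at 25 °C. Mean of triplicates on Lineweaver-Burk plots; Ki from intercept (CDNB) or slope (GSH) replots.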

Assay [4] in a line: Competitive inhibition of equine liver GST using varying levels of substrate GSH and fixed CDNB concentration preincubated with GSH for 30 mins followed by CDNB addition measured for 3 mins by Lineweaver-Burk plot analysis. Also noted: species or system Equus caballus. In short, it runs like this: as §2
In assay [5] the target is T1, Glutathione S-transferase Mu 1 (Homo sapiens) (UniProt P09488).
T1 sequence (whole entry): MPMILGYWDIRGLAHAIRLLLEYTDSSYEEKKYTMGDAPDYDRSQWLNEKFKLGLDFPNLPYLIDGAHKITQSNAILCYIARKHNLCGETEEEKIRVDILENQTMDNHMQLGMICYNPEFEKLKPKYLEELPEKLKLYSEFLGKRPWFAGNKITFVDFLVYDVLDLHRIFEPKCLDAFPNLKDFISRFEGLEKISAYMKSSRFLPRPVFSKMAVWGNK
As to the kind of experiment: Inhibition of GSTM1 in human A549 cells assessed as potentiation of cisplatin-induced cytotoxicity at 5 uM preincubated for 2 hrs followed by cisplatin addition measured after 48 hrs by MTT assay. The assay is classed as cell-based. In short, it runs like this:
(§3)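 A549 cells seeded at 3 × 10⁴ cells/mL and cultured 24 h. For line 6, DTT pretreatment (250, unit unclear) for 1 h. Compound added for 2 h, then cisplatin at 2.5, 5, 10 and 20 (unit unclear) for 48 h. MTT for 4 h at 37 °C in the dark, DMSO solubilisation, OD read at 570 nm.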
For orientation: Tetrazolium dyes change colour on reduction, which living cells bring about.

The target of assay [6] is T1, Glutathione S-transferase Mu 1 (Homo sapiens). As to the kind of experiment: Inhibition of GSTM1 in human A549 cells assessed as potentiation of cisplatin-induced cytotoxicity by measuring combination index at 5 uM preincubated for 2 hrs followed by cisplatin addition measured after 48 hrs by MTT assay. The assay is classed as cell-based.
Assay [7] shares this target. As to the kind of experiment: Inhibition of GSTM1 in human A549 cells assessed as potentiation of cisplatin-induced cytotoxicity at 5 uM preincubated for 2 hrs followed by cisplatin addition measured after 48 hrs in presence of DTT by MTT assay. Format: cell-based. Summed up:
as §3

The nature of assay [8]: Electrophilicity of the compound assessed as second-oder rate constant for reaction with cysteamine under pseudo-first-oder condition at 40 uM by spectrophotometric method. Summed up: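 Compound fixed at 40 (unit unclear) with cysteamine 0.67–9 mM in 100 mM Tris-HCl pH 7.4 containing 2 mM EDTA–ethanol (v/v 2/1), 25 °C, pseudo-first-order conditions. Decay of compound followed spectrophotometrically at its absorbance maximum; second-order constant k2 derived from these runs.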

The test system of assay [9] is A549. As to the kind of experiment: Inhibition of GST in human A549 cells at 25 uM after 1.5 hrs by DNs-CV probe based fluorescence microscopic method.
Assay [10] deals with A549. As to the kind of experiment: Inhibition of GST in human A549 cells at 25 uM after 1.5 hrs in presence of DTT by DNs-CV probe based fluorescence microscopic method.

Structures are written as SMILES. Calls of active or inactive are those of the source. No cut-off for these calls is given here. Some results are limits rather than exact numbers.

In the case of `O=C(/C=C/c1ccc(C(F)(F)F)cc1)N1CCC=C(Cl)C1=O`, the inhibition in assay [1] was 74.7%. In addition, the IC50 in assay [2] was 5.6 µM. In addition, the inhibition constant Ki in assay [3] is 24.7 µM; in assay [4], 7.8 µM. The inhibition entry in assay [5] and in [9] was “Active” in each case. Moreover, the CI in assay [6] was under 1. The inhibition result in assay [7] and in assay [10] was “inactive” each time. Moreover, the K in assay [8] came out at 2.64 M⁻¹ s⁻¹.
Turning to `COc1cc(/C=C/C(=O)N2CCC=C(Cl)C2=O)cc(OC)c1OC`, the inhibition in assay [1] amounted to 30.8%. The IC50 in assay [2] was over 100 µM. Moreover, the K in assay [8] is 0.99 M⁻¹ s⁻¹.
Take `O=C1C=CCCN1C(=O)/C=C/c1cccc(C(F)(F)F)c1`: the inhibition in assay [1] stood at 53%. Besides, the half-maximal inhibitory concentration (IC50) in assay [2] is 50.1 µM. Further, the K in assay [8] stood at 1.13 M⁻¹ s⁻¹.
For `COc1cc(CCC(=O)N2CCCCC2=O)cc(OC)c1OC` [TETRAHYDROPIPLARTINE], the inhibition in [1] came to 0%. In addition, in assay [2], the half-inhibitory concentration (IC50) is over 100 µM.
Regarding `O=C1C=CCCN1C(=O)/C=C/c1ccc(C(F)(F)F)cc1`, the inhibition in [1] worked out at 55.5%. For the same compound, in [2], the IC50 was 41.6 µM. The K in assay [8] is 1.35 M⁻¹ s⁻¹.
`O=C(/C=C/c1cccc(C(F)(F)F)c1)N1CCC=C(Cl)C1=O`: in assay [1], the inhibition was 71%. The concentration for half-maximal inhibition (IC50) in [2] amounted to 10.5 µM. In addition, in assay [8], the K came out at 2.53 M⁻¹ s⁻¹.
`C/C=C/C(=O)N1CCC=CC1=O`: the inhibition in [1] was 8.2%. Also, the half-maximal inhibitory concentration (IC50) in [2] is over 100 µM. For the same compound, the K in [8] was determined as 1.21 M⁻¹ s⁻¹.
On to `COc1cc(/C=C/C(=O)N2CCCCC2=O)cc(OC)c1OC`, for which, in [1], the inhibition was determined as 15.4%. Moreover, the IC50 in assay [2] is over 100 µM. Moreover, the K in [8] was found to be 0.35 M⁻¹ s⁻¹.
In the same order, the values of `O=C1C=CCCN1C(=O)/C=C/c1ccccc1C(F)(F)F` are 31.5%, over 100 µM and 0.39 M⁻¹ s⁻¹.
In the case of `COc1cc(/C=C/C(=O)C2CCC=CC2=O)cc(OC)c1OC` (stereo not drawn), the inhibition in [1] was 50.5%. Also, in [2], the IC50 was over 100 µM. Also, in assay [8], the K was 1.15 M⁻¹ s⁻¹.
In the same order, the values of `O=C(/C=C/c1ccccc1C(F)(F)F)N1CCC=C(Cl)C1=O` are 40.3%, over 100 µM and 0.67 M⁻¹ s⁻¹.
`COc1cc(/C=C/C(=O)N2CCC=CC2=O)cc(OC)c1OC` [PIPLARTINE]: the inhibition in [1] is 30.7%. Further, in assay [2], the IC50 was over 100 µM. In addition, in assay [8], the K is 0.46 M⁻¹ s⁻¹. The inhibition result in assay [9] was “inactive”.
